DAGLB inh: diacylglycerol lipase beta (human) inhibition; Q8NCG7; HEK293T DAGLB membrane lysate, EnzChek fluorogenic substrate; inhibition, % at 5.17 µM; 340,000 tested, 0.059% active; in the data active means inhibition above about 34%
Target sequence (Q8NCG7 whole entry, looked up): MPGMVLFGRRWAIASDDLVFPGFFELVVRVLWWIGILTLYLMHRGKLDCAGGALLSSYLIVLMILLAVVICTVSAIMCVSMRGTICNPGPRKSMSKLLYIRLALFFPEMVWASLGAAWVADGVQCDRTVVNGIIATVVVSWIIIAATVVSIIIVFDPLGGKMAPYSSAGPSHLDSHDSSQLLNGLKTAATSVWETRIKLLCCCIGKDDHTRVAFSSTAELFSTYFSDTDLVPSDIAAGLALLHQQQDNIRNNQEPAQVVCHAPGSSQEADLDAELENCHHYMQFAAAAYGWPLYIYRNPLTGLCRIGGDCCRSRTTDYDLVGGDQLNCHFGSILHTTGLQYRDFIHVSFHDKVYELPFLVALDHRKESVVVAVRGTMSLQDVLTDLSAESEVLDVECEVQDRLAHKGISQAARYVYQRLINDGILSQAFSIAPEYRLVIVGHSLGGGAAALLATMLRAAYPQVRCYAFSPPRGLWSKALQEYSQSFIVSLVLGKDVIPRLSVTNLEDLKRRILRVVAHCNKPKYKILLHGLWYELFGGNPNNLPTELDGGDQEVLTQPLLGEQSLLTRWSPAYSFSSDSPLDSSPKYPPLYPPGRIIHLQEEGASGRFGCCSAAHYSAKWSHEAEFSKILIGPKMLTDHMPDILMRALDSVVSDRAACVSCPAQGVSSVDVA
HTR5A inv ctr: HTR5A inverse agonism, opioid heterodimer counter-screen | HTR5A cell line, luminescence | P47898 | inhibition, % at 9.3 µM | AID 504634 | 340,000 tested, 0.083% active; in the data active means inhibition mostly above about 23%, no sharp cut-off; inactive means mostly below about 18%
HTR5A ag ctr: counter-screen for OPRM1-OPRD1 agonists: human HTR5A agonism; P47898; HTR5A agonist assay, luminescence, cell-based; AID 504692; activation, % at 9.3 µM; 340,000 tested, 0.61% active; in the data active means activation mostly above about 9.5%, no sharp cut-off; inactive means mostly below about 7.6%
MOR-DOR inv ag: mu-delta opioid heterodimer inverse agonism; cell-based MOR-DOR heterodimer luminescence; inhibition, % at 9.3 µM; 340,000 tested, 0.21% active; in the data active means inhibition above about 22%, passing the limit was not always enough
MOR-DOR ag: OPRM1-OPRD1 heterodimerization agonism. P35372+P41143. cells, luminescence. activation, % at 9.3 µM. 340,000 tested, 0.3% active; in the data active means activation above about 18%
Arrestin-AP2 inh: blocks beta-arrestin peptide binding to AP2 adaptin | FITC-arrestin peptide / GST-AP2 beads, flow cytometry; AP2 beta2 appendage carries R879A mutation | inhibition, % at 10 µM | 340,000 tested, 0.31% active | AID 504490;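 active means inhibition above a set limit, near 3 SD of compounds lacking own fluorescence, cut at about 54% in these data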
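test system = AP2 appendage R879A on GSH beads | buffer or medium = PBS plus Tween 20 (0.05%) and BSA (0.1%) | incubation = 12 min plus 1 h, RT | detection = bead flow cytometry, FITC channel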
Of the large screens only hits and unclear results are named; the others gave an inactive call. In the library only some 1.4% were active in any assay of this set; here they are far more common.

O=C(CSc1nc(O)cc(=O)n1-c1ccc(Cl)c(Cl)c1)Nc1ccc(Cl)cc1Cl	HTR5A ag ctr 10
CN(C)c1nc(SCCOC(=O)Nc2ccccc2)nc(N(C)C)n1	HTR5A ag ctr 8.8
O=C(CCl)N(c1ccccc1)c1c[nH]c2ccccc12	HTR5A ag ctr 40, MOR-DOR ag 39
O=C(O)C(c1ccccc1)C1(O)CC2CCC1C2 (stereo unspecified)	none
COc1cccc(N(C(=O)CCl)C(C(=O)NCCc2ccccc2)c2cccs2)c1 (stereo unspecified)	HTR5A ag ctr 61, MOR-DOR ag 68
COc1cc(C2c3cc4c(cc3OC(NCCc3ccccc3)C2C)OCO4)cc(OC)c1OC (stereo unspecified)	HTR5A ag ctr 11
CCN(CC)c1ccc(/C=N/N2CCN(Cc3ccc(Cl)cc3)CC2)c(O)c1	HTR5A ag ctr 13
O=C(NC1CCN(Cc2ccccc2)CC1)c1ccccc1	none
CCN1CCN(c2ccc(NC(=O)c3ccc(Br)o3)cc2)CC1	none
O=C(CN1CCN(C(=O)c2ccc(-c3nc4ccccc4s3)o2)CC1)Nc1ccccc1Cl	none
Cc1ccc(OCC(=O)OCC(=O)NC2CCS(=O)(=O)C2)cc1C (stereo unspecified)	none (no result: HTR5A inv ctr, HTR5A ag ctr, MOR-DOR inv ag, MOR-DOR ag, Arrestin-AP2 inh)
Cc1c(C(=O)NC2CCCCC2)sc2ncnc(N3CCN(c4ccccc4)CC3)c12	HTR5A ag ctr 11
O=C(c1ccc(Cl)c(S(=O)(=O)NCc2ccco2)c1)N1CCN(c2ccccc2F)CC1	HTR5A ag ctr 13
COc1cccc(CNC(=O)CCS(=O)(=O)c2cccc3nonc23)c1	HTR5A ag ctr 13
CC1CCC(NC(=O)CCS(=O)(=O)c2ccc3c(c2)CCN3C(=O)C2CC2)CC1 (stereo unspecified)	HTR5A ag ctr 10
CCN1C(=O)[C@H]2[C@@H](c3ccc(C)cc3)N[C@]3(CCCN(Cc4ccc(Cl)cc4)C3=O)[C@H]2C1=O	none (no result: HTR5A inv ctr, HTR5A ag ctr, MOR-DOR inv ag, MOR-DOR ag, Arrestin-AP2 inh)
CCN(CCNC(=O)C1CCCN(c2ncnc3c2nc2n3CCCCC2)C1)Cc1ccccc1 (stereo unspecified)	none
OCC1OCOC2C(CO)OCOC12 (stereo unspecified)	none
Cc1n[nH]c2c([N+](=O)[O-])c(=O)[nH]c(=O)n12	none
O=C(CSc1nnc(CNc2ccc(F)cc2)n1Cc1ccco1)N1CCCC1	none
COc1cccc(N2CCN(Cc3nc(N)nc(Nc4ccccc4OC)n3)CC2)c1	HTR5A ag ctr 14
Cc1cc(C)c(CN2CCN(C(=O)Cn3cnc(C(=O)Nc4ccc(C)c(C)c4)n3)CC2)c(C)c1	HTR5A ag ctr 8.5
CCOc1ccccc1NC(=O)Nc1ccc2c(c1)OCO2	none
COc1cc(Cl)c(C)cc1NC(=O)CNC(C)c1ccccc1OC (stereo unspecified)	HTR5A ag ctr 10
Cc1ccc2nc(Cl)c3nnnn3c2c1	MOR-DOR inv ag 38
O=C(NCCc1ccc(Cl)cc1)C1CCN(S(=O)(=O)c2cccc3nonc23)CC1	none
Cc1ccc(S(=O)(=O)Nc2c(NC3CCCCC3)c3ccccc3oc2=O)cc1	HTR5A ag ctr 13
CCOC(=O)c1sc(NC(=O)CN(CC(C)C)CC(C)C)c(C(=O)OCC)c1C	HTR5A ag ctr 13.5
CCCCOc1ccc(C2(C)CC(=O)NC2=O)cc1 (stereo unspecified)	HTR5A ag ctr 12
O=C(NCc1ccco1)C1CCN(S(=O)(=O)c2cccc3cccnc23)CC1	none
CC(=O)c1cccc(NC(=O)c2cc(-c3ccc(F)cc3)on2)c1	HTR5A ag ctr 10
CNC(=S)Nc1cc2oc3ccccc3c2cc1OC	none
CCN(C(=O)COC(=O)CCOc1ccc(C(C)(C)C)cc1)c1c(N)n(Cc2ccccc2)c(=O)[nH]c1=O	none
C[C@@H]1CN([C@@H](C)CO)C(=O)CCCn2nncc2CO[C@@H]1CN(C)C(=O)Nc1cccc(C(F)(F)F)c1	none (no result: HTR5A inv ctr, HTR5A ag ctr, MOR-DOR inv ag, MOR-DOR ag, Arrestin-AP2 inh)
C/C(=N\N=C1\NC(=O)CC(C(=O)O)S1)c1ccc(F)cc1 (stereo unspecified)	none
Cc1cccc(NC(=O)c2ncn3c2C(=O)N[C@@H](C)C3)c1	none (no result: HTR5A inv ctr, HTR5A ag ctr, MOR-DOR inv ag, MOR-DOR ag, Arrestin-AP2 inh)
O=C(COC(=O)c1ccncc1)Nc1ccccc1	HTR5A ag ctr 11.8
O=C1Nc2ccccc2S/C1=C/Nc1cccc(Cl)c1	HTR5A ag ctr 14, MOR-DOR ag 23
CSc1ccccc1NC(=O)COC(=O)CCC(=O)c1ccc(F)cc1	HTR5A ag ctr 8.4
Clc1ccc(OCCCNCc2ccccc2)c2ccccc12	HTR5A ag ctr 10
CC1Cc2ccccc2N1C(=O)Cn1cc(C(F)(F)F)ccc1=O (stereo unspecified)	none (no result: HTR5A inv ctr, HTR5A ag ctr, MOR-DOR inv ag, MOR-DOR ag, Arrestin-AP2 inh)
Clc1ccccc1/C=N/NC1=Nc2cccc3cccc1c23	HTR5A ag ctr 12
CCN1CCCC1CNC(=O)c1ccc2c(c1)N(Cc1ccccc1F)C(=O)c1ccccc1S2(=O)=O (stereo unspecified)	none
O=C(CSc1cccc[n+]1[O-])c1ccc(Cl)s1	HTR5A ag ctr 13
Cc1ccc(C(C)C)c(OCc2ccc(C(=O)N/N=C/c3ccc(O)c(O)c3)cc2)c1	HTR5A ag ctr 14
CC(C)NS(=O)(=O)c1ccc(CCC(=O)Nc2ccc3c(c2)OCCO3)cc1	none
CCCCN1C[C@H](c2ccccc2)[C@@H](CC(=O)NC)C1=O	none (no result: HTR5A inv ctr, HTR5A ag ctr, MOR-DOR inv ag, MOR-DOR ag, Arrestin-AP2 inh)
COc1cc(C(=O)NC(=S)Nc2cccc3nc(C)ccc23)cc(OC)c1OC	HTR5A ag ctr 30.0, MOR-DOR ag 26.5
O=C(NCc1nnc(SCC(=O)N2CCCCC2)o1)c1ccc(F)cc1	none
COc1cccc(CNC(=O)C2CCN(c3nnc(N4CCCC4=O)s3)CC2)c1	HTR5A ag ctr 12.9
COC(=O)C1=C(O)CSC1=Nc1cccc(C(F)(F)F)c1	HTR5A ag ctr 13.8
O=C(NCc1ccc(Cl)cc1)C1CCCN(c2ncnc3c2nc2n3CCCCC2)C1 (stereo unspecified)	HTR5A ag ctr 13
O=C(O)C1C2CCC(C2)C1C(=O)NCCc1ccccc1 (stereo unspecified)	HTR5A ag ctr 9.4
O=C(NNC(=O)C1CCC1)c1ccc(F)cc1	none (no result: HTR5A inv ctr, HTR5A ag ctr, MOR-DOR inv ag, MOR-DOR ag, Arrestin-AP2 inh)
CC(=O)Nc1ccc(S(=O)(=O)NN=c2sc3ccccc3n2C)cc1N	none (no result: HTR5A inv ctr, HTR5A ag ctr, MOR-DOR inv ag, MOR-DOR ag, Arrestin-AP2 inh)
CCN(c1ccccc1)S(=O)(=O)c1ccc(Cl)c(NC(=O)c2ccc(=O)[nH]n2)c1	HTR5A ag ctr 12
O=C1NC2(CCCCC2)C(=O)N1CC(=O)N1CCc2ccccc21	HTR5A ag ctr 11.2
O=C(CCCN1CCN(c2ccccc2)CC1)c1ccc(F)cc1	none (no result: HTR5A inv ctr, HTR5A ag ctr, MOR-DOR inv ag, MOR-DOR ag, Arrestin-AP2 inh)
CCN(CC)S(=O)(=O)c1ccc(NC(=O)Nc2cccc(C(F)(F)F)c2)cc1	HTR5A ag ctr 13
CCc1ccccc1NS(=O)(=O)c1ccc(OC)c2ncccc12	HTR5A ag ctr 9.2

Assay outcomes: PubChem BioAssay, several laboratories
